Assay outcomes deposited in PubChem BioAssay by SRMLSC.
Only a selection was taken, and hits are over-represented in it overall.
E coli WT inh: growth inhibitors of wild type E. coli, primary screen, strain BW25113 wild type, absorbance readout; E. coli BW25113 growth inhibition, OD600; inhibition, % at 10 µM; actives 0.05% (n = 20,000); in the data active means inhibition above about 40%;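 further: bacteria exposed to compound for 20 hours at 37 °C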
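Assay system: Bacterial strain in a whole-cell growth screen | Amount: Inoculum from a 1:1000 dilution of a 1.5 h subculture | Detection: Absorbance at 615 nm as a measure of bacterial growth | Timing: 20 h exposure, 37 °C | Buffer or medium: LB plus kanamycin 50 µg/mL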
Hits are given with their value; n = inactive.

SMILES	E coli WT inh
O=C(Nc1ccc(N2C(=O)C3C4C=CC(C4)C3C2=O)cc1)Nc1cccnc1 (configuration not stated)	n
CCCCCC1CC(CC#CCN2CCOCC2)C(=O)O1 (configuration not stated)	n
CCOC(=O)c1cccc(N2C(=O)c3ccccc3S2(=O)=O)c1	n
Cn1c(COc2ccccc2)nnc1SCCC(=O)Nc1ccccc1	n
COc1nnc(-c2ccc(N3CCCCC3)c(N)c2)c2ccccc12	n
COc1ccc(OC)c(NS(=O)(=O)Cc2ccccc2)c1	n
CCC(=O)Nc1ccc(S(=O)(=O)Nc2cccc(C)c2)cc1OC	n
Cc1cc2c(cc1C)-c1nnnn1C(C)(C)C2	n
CCOC(=O)c1cn(CC)c2cc(N3CCOCC3)c(F)cc2c1=O	n
O=C1CC(N2CCC(O)(c3ccc(Cl)cc3)CC2)C(=O)N1Cc1ccc(N2CCCC2=O)cc1 (configuration not stated)	n
CCCCOCP(=O)(CCCC)COCCCC	n
O=C(Nc1cccc(Cn2cccn2)c1)c1cc2c(s1)CCCC2	n
C=CCSc1nc(N)c(C(=O)Nc2ccccc2C)cc1C(N)=O	n
COCCn1nnnc1CN1CCC(Cc2ccccc2)CC1	n
CC1=C(C#N)C(C(F)(F)F)(C(F)(F)F)N=C(c2ccco2)N1	n
CCn1cc(C(=O)NC2CCc3ccccc32)c(=O)c2ccc(C)nc21 (configuration not stated)	n
CCn1cc(C(=O)OCc2ccc(F)cc2)c(=O)c2ccc(C)nc21	n
O=C(O)c1cccnc1SCCc1ccccc1	n
CCC(=O)Oc1ccc(/C(CC)=C(\CC)c2ccc(OC(=O)CC)cc2)cc1	n
CCn1c(Cc2ccccc2)nnc1SCC(=O)Nc1ccc(S(N)(=O)=O)cc1	n
O=C1C2C(C(=O)N1Cc1cccnc1)C1C=CC2C12CC2 (configuration not stated)	n
CC1CCc2cc(F)cc3c(O)c(C(=O)NCC4CCCO4)c(=O)n1c23 (configuration not stated)	n
Cc1ccc(C(c2nnnn2CCC(C)C)N2CCN(C)CC2)cc1 (configuration not stated)	n
CCOC(=O)N1CCN(c2cc3nccnc3cc2F)CC1	n
CC(C)Cn1c(CN2CCCCC2C)nc2c1c(=O)n(C)c(=O)n2C (configuration not stated)	n
SMILES	E coli WT inh
O=C(NCc1nnc(SCC(=O)N2CCC(Cc3ccccc3)CC2)o1)c1ccccc1F	n
COc1ccc(OC)c(C(=O)CSc2nnc(-c3ccc(OC)c(OC)c3)o2)c1	n
O=S(=O)(CCOc1ccccc1)c1nc2ccccc2[nH]1	n
COc1ccccc1NC(=O)COc1ccc(CO)cc1Cl	n
COCC(=O)N(C)C1(c2nnnn2CCOC(=O)Nc2cccc3ccccc23)CCCC1	n
Cc1ccc(CNC(=O)C2C3C=CC(C3)C2C(=O)O)cc1 (configuration not stated)	n
COc1ccc(-c2c3c(=O)n(C)c(=O)n(C)c3cn2C2CCCCC2)cc1	n
CCn1cc(C(=O)O)c(=O)c2ccc(C)nc21	n
Cc1c(CCC#N)c(N2CCN(C3CCCCC3)CC2)n2c(nc3ccccc32)c1C#N	n
CCN1CCN(C(=O)c2cn(CC)c3ccc(S(=O)(=O)N(C)C)cc3c2=O)CC1	n
CCOC(=O)Cc1csc(NC(=O)CCS(=O)(=O)Cc2ccccc2)n1	n
O=C(NCc1ccccc1)c1ccc(COCC(F)(F)F)o1	n
COc1ccc(CCNc2nc(N3CCCCC3)nc(N3CCCCC3)n2)cc1OC	n
Cc1cc(C(=O)NCCCN2CCCC2=O)no1	n
CCn1cc(C(=O)O)c(=O)c2cc(F)c(N3CCNCC3)nc21	75.3
CC1CCc2cc(F)cc3c(=O)c(C(=O)O)cn1c23 (configuration not stated)	43.9
CCC(=O)c1cc(F)c(N2CCN(C(=O)Cc3ccccc3)CC2)cc1C	n
CC1=C(SCCC#N)S/C(=C2\SC(C)=C(SCCC#N)S2)S1	n
COc1cc(OC)cc(C(=O)N2c3ccc(F)cc3CCC2C)c1 (configuration not stated)	n
COc1ccccc1N1CCN(S(=O)(=O)c2ccc(Cl)s2)CC1	n
CC(=O)CC(=O)Nc1ccccc1NC(C)=O	n
O=C(O)CCCCCCC1C(=O)NC(=O)N1CCC(O)C1CCCCC1 (configuration not stated)	n
O=C(CCc1nc(-c2ccccc2F)no1)NC1CCCCC1	n
O=C(COc1ccc2ccccc2c1Br)Nc1ncn[nH]1	n
Cc1ccc2cccc(S(=O)(=O)Nc3ccc4c(c3)OCO4)c2n1	n
SMILES	E coli WT inh
CS(=O)(=O)N(CCc1ccccc1)CC(=O)N1CCc2ccccc2C1	n
C=CCc1cccc2cc(C(=O)NCc3cccnc3)c(=O)oc12	n
CCCc1nnc(SCc2ccc(OC)cc2)n1N	n
O=S(=O)(NCCSc1ccccc1)c1cccs1	n
CCCCSc1nnc([C@@H](NC(=O)OC(C)(C)C)C(C)C)o1	n
CCCCCn1c(=NC(C)=O)c(C#N)cc2c(=O)n3cccc(C)c3nc21	n
COc1ccc(OC)c(N2C(=O)CC(Cc3ccc(C)cc3)C2=O)c1 (configuration not stated)	n
O=C(OCc1ccc(F)cc1Cl)c1ccccn1	n
O=C(COc1ccc(S(=O)(=O)N2CCOCC2)cc1)Nc1ccc(Cl)c(C(F)(F)F)c1	n
CCC(=O)N1CCN(c2ccc(Cl)cc2NC(=O)c2ccc(Br)o2)CC1	n
COc1cc(NS(=O)(=O)c2ccc(Br)s2)cc(OC)c1	n
Cc1nn(Cc2ccccc2)c(C)c1NC(=O)CSc1nnc(-c2cc(Cl)ccc2O)n1C	n
COc1cc(-c2ccc(NC(=O)CN3CCCCC3)c(OC)c2)ccc1NC(=O)CN1CCCCC1	n
Cn1c(-n2c(-c3ccco3)nc3ccccc3c2=O)nc2ccccc21	n
CC1CCc2cc(F)ccc2N1C(=O)c1ccc2c(c1)OCO2 (configuration not stated)	n
COC(=O)c1cccc(Oc2nc3c(c(=O)n(C)c(=O)n3C)n2C(C)C)c1	n
CCOC(=O)N1CCN(C(=O)c2cn(CC)c3cc(N4CCN(C)CC4)c(F)cc3c2=O)CC1	70.9
CCN1CCN(c2cc3c(cc2F)c(=O)c(C(=O)O)cn3C2CC2)CC1	72.2
CCN(CC)c1ccc2c(c1)CCCN2	n
O=C(CS(=O)(=O)Cc1ccccc1)Nc1ncccn1	n
